# B1: GFP-AF10L107A: AF10 mutant that abolishes H3 binding, involved in both K23 and K27 side-chain recognition (protein)
# chain: MVSSDRPVSLEDEVSHSMKEMIGGCCVCSDERGWAENPLVYCDGHGCSVAVHQACYGIVQVPTGPWFCRKCESQERAARVRCELCPHKDGALKRTDNGGWAHVVCAAYIPEVQFANVSTMEPIVLQSVPHDRYNKTCYICDEQGRESKAATGACMTCNKHGCRQAFHVTCAQFAGLLCEEEGNGADNVQYCGYCKYHFSKLKKSKRGS
# modifications: left off: GST, end not stated, kept
# Tests used:
# [1] = system: PABPC1 gene, U2OS cells; experiment: ChIP of GFP at PABPC1; assay type: cell-based; conditions: % GFP signal/input, three experiments
# Method in brief: (§1)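 Direct ChIP at the PABPC1 gene used two primer positions along the gene in the U2OS AF10 complementation lines. GFP enrichment was expressed as % GFP signal/input. H3K79me2 signal was normalized to total H3 signal. SEM came from three experiments.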
# [2] = system: H3(15-34) peptides; experiment: Peptide pull-down and ITC of AF10PZP mutants; assay type: binding; conditions: pull-down and ITC assays
# Method in brief: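 Alanine substitutions were made at AF10PZP residues that contact H3T22, H3K23, H3A24, H3R26 and H3K27. GST-AF10PZP (pGEX-6P-1 construct) was used in pull-downs with biotinylated H3(15-34) peptides, and binding was also assessed by ITC.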
# [3] = system: H3K79me2 at the PABPC1 gene, U2OS cells; experiment: ChIP of H3K79me2 at PABPC1; assay type: cell-based; conditions: AF10 deleted, normalized to total H3, three experiments
# Method in brief: as §1
# [4] = system: ML2 leukemia cells; experiment: Proliferation of ML2 cells; assay type: cell-based; conditions: AF10-depleted ML2 cells; three independent experiments
# Method in brief: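 Growth curves were run on ML2 leukemia cells (MLL-AF6 fusion) carrying control or AF10-targeting sgRNA, either without reconstitution or reconstituted with wild-type AF10 or AF10L107A. SEM came from three independent experiments.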
# [5] = system: chromatin (U2OS cells); assay type: cell-based
# Method in brief: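 Lysates from U2OS cells expressing wild-type or mutant GFP-AF10 were biochemically separated into soluble and chromatin-enriched fractions, then Western blotted with the indicated antibodies. Whole cell extract controlled for total AF10 expression, and tubulin and H3 levels controlled for integrity of fractionation.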
# [6] = system: chromatin (HeLa cells); experiment: In situ fractionation, fluorescence microscopy; assay type: cell-based; conditions: detergent treatment prior to fixation, 30–60 cells, three independent fields, two biological replica
molecule,measurement,setting,value
B1,occupancy at the PABPC1 gene,[1],low relative to wild-type GFP-AF10
same,effect of AF10PZP mutation on binding to H3 peptides,[2],abolishes H3 binding
same,reconstitution of H3K79me2 signal at PABPC1,[3],but not upon induction of GFP-AF10L107A
same,reversal of decreased proliferation,[4],but not with mutant AF10L107A
same,AF10 enrichment at chromatin,[5]; tetracycline-inducible GFP-AF10,reduced in comparison to wild-type AF10
same,AF10 detected in the soluble fraction,[5]; versus wild-type AF10,more mutant being detected in the soluble fraction
same,chromatin-association by in situ fractionation,[6],Decreased chromatin-association

# From paper PMC4609290 (Molecular cell, 2015)
